ChEMBL document CHEMBL4825663 (J Med Chem, 2021)
Activity calls are given as the source filed them. No cut-off for these calls is given here.

How the values were obtained:
[1] = Toxicity in Sprague-Dawley rat assessed as enlargement of mesenteric lymph nodes at >= 50 mg/kg, po and measured after 4 to 13 weeks; assay type: organism-based, Mesenteric lymph node; conditions: in vivo, time 4-13 weeks
Cytochrome P450 1A2 = molecular target: T1, Cytochrome P450 1A2 (Homo sapiens, UniProt P05177); experiment: Drug metabolism assessed as human CYP1A2-mediated metabolism; assay type: ADME; conditions: recombinant enzyme
T1 sequence (P05177 whole entry): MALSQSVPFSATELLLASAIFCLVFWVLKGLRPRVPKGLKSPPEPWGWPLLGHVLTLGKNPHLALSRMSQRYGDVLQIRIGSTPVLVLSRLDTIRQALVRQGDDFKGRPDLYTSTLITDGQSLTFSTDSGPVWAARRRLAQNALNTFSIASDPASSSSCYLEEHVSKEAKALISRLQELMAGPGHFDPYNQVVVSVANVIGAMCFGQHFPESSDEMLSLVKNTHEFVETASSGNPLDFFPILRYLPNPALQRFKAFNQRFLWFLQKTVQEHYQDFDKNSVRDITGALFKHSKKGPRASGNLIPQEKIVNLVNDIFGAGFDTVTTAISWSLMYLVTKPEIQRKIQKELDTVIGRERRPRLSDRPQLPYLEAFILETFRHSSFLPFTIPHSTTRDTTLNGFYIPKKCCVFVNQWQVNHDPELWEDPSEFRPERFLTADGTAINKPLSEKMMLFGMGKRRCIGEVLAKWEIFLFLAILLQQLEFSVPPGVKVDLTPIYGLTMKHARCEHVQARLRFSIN

[2] = Half life in Sprague-Dawley rat at 3 mg/kg, iv measured upto 48 hrs by LC-MS/MS analysis; assay type: ADME, organism-based; conditions: in vivo
How it was run: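 Plasma pharmacokinetics in male Sprague-Dawley rats and male Beagle dogs (n = 3 per species), each given a single dose by IV at 3 mg/kg and by PO at 10 mg/kg. Cmax, Tmax, T1/2 and AUClast were derived for each route. F (%) was calculated from the PO and IV AUClast.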

[3] = molecular target: T2, Multidrug and toxin extrusion protein 2 (Homo sapiens, UniProt Q86VL8); experiment: Inhibition of human MATE2K assessed as reduction in intracellular probe substrate accumulation upto 100 uM by microplate scintillation counter analysis relative to control; assay type: cell-based
T2 sequence (Q86VL8 whole entry): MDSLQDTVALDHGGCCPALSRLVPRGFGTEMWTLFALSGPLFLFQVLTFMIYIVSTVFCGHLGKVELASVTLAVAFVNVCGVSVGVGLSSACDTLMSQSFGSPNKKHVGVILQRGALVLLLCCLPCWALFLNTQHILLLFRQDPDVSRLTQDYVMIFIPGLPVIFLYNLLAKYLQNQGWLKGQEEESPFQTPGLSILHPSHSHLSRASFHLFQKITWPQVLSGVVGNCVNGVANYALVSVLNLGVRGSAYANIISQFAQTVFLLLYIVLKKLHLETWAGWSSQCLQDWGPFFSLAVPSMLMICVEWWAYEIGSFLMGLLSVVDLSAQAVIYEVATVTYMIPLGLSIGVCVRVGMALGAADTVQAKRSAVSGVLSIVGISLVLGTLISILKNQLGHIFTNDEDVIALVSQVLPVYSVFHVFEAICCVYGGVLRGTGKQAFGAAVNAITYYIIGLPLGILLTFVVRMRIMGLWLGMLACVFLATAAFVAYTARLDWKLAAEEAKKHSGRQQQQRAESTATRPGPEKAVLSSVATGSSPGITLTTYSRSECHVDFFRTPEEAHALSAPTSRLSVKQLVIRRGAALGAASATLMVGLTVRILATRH
How it was run: (§1)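 Cellular uptake-inhibition assays used Chinese hamster ovary, HEK293 or MDCKII cells stably expressing the respective human SLC transporter, run alongside the corresponding control cells. Inhibitor was tested at concentrations up to 100 μM.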

[4] = molecular target: T3, Solute carrier organic anion transporter family member 1B1 (Homo sapiens, UniProt Q9Y6L6); experiment: Inhibition of human OATP1B1 assessed as reduction in intracellular probe substrate accumulation upto 100 uM by microplate scintillation counter analysis relative to control; assay type: cell-based; how it was run: as §1
T3 sequence (Q9Y6L6 whole entry): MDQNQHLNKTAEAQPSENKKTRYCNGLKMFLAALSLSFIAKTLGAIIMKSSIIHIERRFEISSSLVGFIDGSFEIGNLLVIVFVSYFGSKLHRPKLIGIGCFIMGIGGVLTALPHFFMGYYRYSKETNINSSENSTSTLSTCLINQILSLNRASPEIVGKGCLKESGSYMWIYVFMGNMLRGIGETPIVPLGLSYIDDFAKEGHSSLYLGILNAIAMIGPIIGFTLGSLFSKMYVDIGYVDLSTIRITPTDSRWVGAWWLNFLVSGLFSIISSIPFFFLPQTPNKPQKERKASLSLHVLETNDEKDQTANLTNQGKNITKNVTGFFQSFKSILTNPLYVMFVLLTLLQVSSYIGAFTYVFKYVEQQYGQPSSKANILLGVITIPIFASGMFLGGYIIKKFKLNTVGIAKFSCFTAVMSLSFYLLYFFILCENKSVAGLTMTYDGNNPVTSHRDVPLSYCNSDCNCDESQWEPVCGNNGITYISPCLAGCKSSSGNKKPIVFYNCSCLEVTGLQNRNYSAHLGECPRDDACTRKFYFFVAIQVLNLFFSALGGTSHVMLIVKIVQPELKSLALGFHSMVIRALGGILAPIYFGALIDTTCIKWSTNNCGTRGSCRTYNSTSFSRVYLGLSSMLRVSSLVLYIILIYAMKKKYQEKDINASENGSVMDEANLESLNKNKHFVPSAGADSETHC

[5] = Toxicity in Beagle dog assessed as histiocytosis in lymph nodes at >= 100 mg/kg, po and measured after 13 weeks; assay type: organism-based, Canis lupus familiaris; conditions: in vivo, 2184 h
[6] = molecular target: ATP-binding cassette sub-family C member 3 (Homo sapiens, UniProt O15438); experiment: Inhibition of […]-stimulated MRP3 ATPase activity (unknown origin) in presence of GSH
Sequence of ATP-binding cassette sub-family C member 3 (O15438 whole entry): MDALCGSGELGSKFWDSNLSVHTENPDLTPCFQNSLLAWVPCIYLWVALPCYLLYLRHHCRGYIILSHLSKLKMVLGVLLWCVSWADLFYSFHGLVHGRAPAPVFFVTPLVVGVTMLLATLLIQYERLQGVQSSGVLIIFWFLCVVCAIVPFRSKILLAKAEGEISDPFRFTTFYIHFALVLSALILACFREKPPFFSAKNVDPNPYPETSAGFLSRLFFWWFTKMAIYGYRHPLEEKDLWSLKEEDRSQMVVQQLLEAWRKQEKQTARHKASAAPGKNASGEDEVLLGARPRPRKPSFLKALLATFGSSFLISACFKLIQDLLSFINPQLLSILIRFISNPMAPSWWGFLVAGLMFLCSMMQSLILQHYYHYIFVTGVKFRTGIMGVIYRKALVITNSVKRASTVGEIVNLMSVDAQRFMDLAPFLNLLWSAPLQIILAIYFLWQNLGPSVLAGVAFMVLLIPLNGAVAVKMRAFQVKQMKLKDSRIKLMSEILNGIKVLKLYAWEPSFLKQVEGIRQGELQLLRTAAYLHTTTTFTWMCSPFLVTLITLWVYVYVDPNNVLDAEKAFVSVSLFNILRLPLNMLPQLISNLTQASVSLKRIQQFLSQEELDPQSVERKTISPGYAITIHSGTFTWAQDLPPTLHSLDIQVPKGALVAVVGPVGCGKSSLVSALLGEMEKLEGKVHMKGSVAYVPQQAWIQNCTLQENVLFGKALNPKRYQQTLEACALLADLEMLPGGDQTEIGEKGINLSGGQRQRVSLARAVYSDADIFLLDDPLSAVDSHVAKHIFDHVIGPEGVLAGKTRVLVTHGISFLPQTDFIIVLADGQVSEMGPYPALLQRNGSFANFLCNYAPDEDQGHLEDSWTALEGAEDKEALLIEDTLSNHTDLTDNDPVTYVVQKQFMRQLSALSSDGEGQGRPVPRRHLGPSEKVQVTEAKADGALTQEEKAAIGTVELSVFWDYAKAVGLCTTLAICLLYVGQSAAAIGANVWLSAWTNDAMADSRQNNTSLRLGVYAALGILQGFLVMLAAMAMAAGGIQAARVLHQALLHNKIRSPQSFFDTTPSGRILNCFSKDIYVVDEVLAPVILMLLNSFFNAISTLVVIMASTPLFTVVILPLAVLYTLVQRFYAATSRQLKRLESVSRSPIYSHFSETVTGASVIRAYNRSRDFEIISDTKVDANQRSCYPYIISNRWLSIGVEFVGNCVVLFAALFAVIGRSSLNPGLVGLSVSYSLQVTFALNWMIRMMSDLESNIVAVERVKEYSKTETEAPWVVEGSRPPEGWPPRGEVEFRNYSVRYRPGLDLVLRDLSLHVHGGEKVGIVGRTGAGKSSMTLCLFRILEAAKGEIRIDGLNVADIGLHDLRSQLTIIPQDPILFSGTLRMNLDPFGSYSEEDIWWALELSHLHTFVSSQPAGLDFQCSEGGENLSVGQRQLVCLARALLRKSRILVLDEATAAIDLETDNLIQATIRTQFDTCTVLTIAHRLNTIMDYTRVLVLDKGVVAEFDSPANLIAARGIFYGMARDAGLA

[7] = Ratio of drug concentration in BALB/c mouse small intestine to plasma at 20 mg/kg, po measured upto 24 hrs in presence of 10 mg/kg encequidar by LC-MS/MS analysis; assay type: ADME, organism-based
[8] = Drug metabolism in dog plasma assessed as metabolic ratio of 6alpha-hydroxypaclitaxel at 6 mg/kg, po in presence of 3 mg/kg encequidar; assay type: ADME, organism-based, Canis lupus familiaris; conditions: in vivo
[9] = Drug metabolism in dog plasma assessed as metabolic ratio of 3-p-hydroxypaclitaxel at 6 mg/kg, po in presence of 3 mg/kg encequidar; assay type: ADME, organism-based, Canis lupus familiaris; conditions: in vivo
[10] = Oral bioavailability in Sprague-Dawley rat at 20 mg/kg measured upto 24 hrs by LC-MS/MS analysis; assay type: ADME, organism-based; conditions: in vivo
[11] = Drug distribution in Sprague-Dawley rat kidney at 20 mg/kg, po measured upto 168 hrs in presence of 10 mg/kg encequidar by LC-MS/MS analysis; assay type: ADME, organism-based; conditions: in vivo
HT-29 = experiment: Antitumor activity against human HT-29 cells xenografted in athymic nude mouse assessed as induction of remission of tumor growth at 40 mg/kg, po in presence of 20 mg/kg encequidar measured until day 47; assay type: functional, organism-based
[12] = Drug excretion in Sprague-Dawley rat bile at 20 mg/kg, po in presence of 10 mg/kg encequidar; assay type: ADME, organism-based; conditions: in vivo

Drug metabolism (Cytochrome P450 1A2) | half-life [2] [min] | inhibition (INH) [4] [%] | IC50 [6] [µM] | SMILES | Activity [1] | inhibition (INH) [3] [%] | Activity [5] | Kp at 24 h [7] | Ratio [8] | Ratio [9] | bioavailability [10] [%] | Drug uptake [11] | Activity (HT-29) | Drug excretion [12]
Metabolite_Notdetected | 888 | < 50 | > 100 | COc1cc2c(cc1OC)CN(CCc1ccc(-n3nnc(-c4cc(OC)c(OC)cc4NC(=O)c4cc(=O)c5ccccc5o4)n3)cc1)CC2 | Toxic | < 50 | Toxic |  |  |  |  |  |  | 
 |  |  |  | CC(=O)O[C@H]1C(=O)[C@@]2(C)[C@H]([C@H](OC(=O)c3ccccc3)[C@]3(O)C[C@H](OC(=O)[C@H](O)[C@@H](NC(=O)c4ccccc4)c4ccccc4)C(C)=C1C3(C)C)[C@]1(OC(C)=O)CO[C@@H]1C[C@@H]2O [PACLITAXEL] |  |  |  | > 1 | 0.76 | 0.01 | 3.4 | Active | Active | Metabolite_Detected
